Measurements: PMC3401603 (Nature Chemical Biology, 2012)

Columns and labels:
E2A-HLF transformed BMC [1] = assay: Differentiation by morphology, E2A-HLF transformed BMC; type: cell-based, mouse
MLL-AF9 transduced BMC = assay: MTT cell viability assay, MLL-AF9 transduced BMC; type: cell-based, mouse
How it was run: (§1)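 Retrovirally transduced mouse bone marrow cells were grown in IMDM with 15% FBS, 1% penicillin/streptomycin and IL-3. Growth inhibition by the test compound was measured by MTT viability assay. Quadruplicates, mean ± s.d.; three experiments.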

[2] = system: menin and MLL-AF9 at the Hoxa9 locus; assay: ChIP at the Hoxa9 locus in MLL-AF9 transduced BMC; type: cell-based, mouse; conditions: 12.5 μM
How it was run: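 ChIP used BMC exposed to the test compound at 12.5 μM or to DMSO. Antibodies were against menin and AF9, with IgG as control. Enrichment was read at two sites in the Hoxa9 promoter region. Duplicate samples, mean ± s.d.; two experiments.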

E2A-HLF transduced BMC = assay: MTT cell viability assay, E2A-HLF transduced BMC; type: cell-based, mouse
How it was run: as §1

E2A-HLF transformed BMC [3] = assay: Methylcellulose colony formation assay, E2A-HLF transformed BMC; type: cell-based, mouse
How it was run: (§2)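 Transduced BMC were plated at 5×10³ cells/ml in methylcellulose medium containing 20% IMDM, 1% penicillin/streptomycin, IL-3 and either the test compound or 0.25% DMSO. Colonies were stained with iodonitrotetrazolium chloride (1 mg/ml final, 37 °C, 30 min) and counted. For a second round, unstained colonies were counted, washed out in PBS, and 5×10³ cells were replated in the same medium with compound, then stained and counted.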

MLL-ENL transformed BMC = assay: Differentiation by morphology, MLL-ENL transformed BMC; type: cell-based, mouse
MonoMac6 (MLL-AF9) = assay: MTT cell viability assay, MonoMac6; type: cell-based, human
How it was run: (§3)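 Growth inhibition was read by MTT viability assay, with 72h treatment stated for KOPN-8 and MV4;11. Media: KOPN-8 and ML-2, RPMI-1640 with 10% FBS. MV4;11, RPMI-1640 with 10% FBS, 1% penicillin/streptomycin and NEAA. MonoMac-6, RPMI-1640 with 15% FBS, human insulin, penicillin/streptomycin and NEAA. For KOPN-8 and MV4;11: four samples, mean ± s.d., three experiments.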

ML-2 (MLL-AF6) = assay: MTT cell viability assay, ML-2; type: cell-based, human; conditions: ML-2, MTT
How it was run: as §3

MEIS1 [4] = assay: qRT-PCR of MEIS1 in THP-1 cells; type: cell-based, human; conditions: THP-1, 6 days
How it was run: (§4)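 THP-1 cells in RPMI-1640 with 10% FBS, 1% penicillin/streptomycin and NEAA were treated with the test compound for 6 days. Total RNA (100–1000 ng) was reverse transcribed, and TaqMan qPCR measured human HOXA9 or MEIS1, normalised to 18S rRNA by the comparative Ct method. Duplicates, mean ± s.d.; three experiments.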

[5] = system: Kasumi-1, ME-1, HAL-01 and REH; assay: Growth of human acute leukemia cell lines lacking MLL fusions; type: cell-based; conditions: low HOXA9: Kasumi-1, ME-1, HAL-01, REH
Hoxa9 [6] = assay: Quantitative RT-PCR of Hoxa9 in MLL-AF9 transduced BMC; type: cell-based, mouse; conditions: 6 days
Meis1 [7] = assay: Quantitative RT-PCR of Meis1 in MLL-AF9 transduced BMC; type: cell-based, mouse; conditions: 6 days
M278K menin mutant = M278K menin mutant (Homo sapiens, UniProt O00255, M278K); assay: Thermal shift assay, M278K menin mutant; type: binding
M278K menin mutant, sequence (O00255 whole entry M278K): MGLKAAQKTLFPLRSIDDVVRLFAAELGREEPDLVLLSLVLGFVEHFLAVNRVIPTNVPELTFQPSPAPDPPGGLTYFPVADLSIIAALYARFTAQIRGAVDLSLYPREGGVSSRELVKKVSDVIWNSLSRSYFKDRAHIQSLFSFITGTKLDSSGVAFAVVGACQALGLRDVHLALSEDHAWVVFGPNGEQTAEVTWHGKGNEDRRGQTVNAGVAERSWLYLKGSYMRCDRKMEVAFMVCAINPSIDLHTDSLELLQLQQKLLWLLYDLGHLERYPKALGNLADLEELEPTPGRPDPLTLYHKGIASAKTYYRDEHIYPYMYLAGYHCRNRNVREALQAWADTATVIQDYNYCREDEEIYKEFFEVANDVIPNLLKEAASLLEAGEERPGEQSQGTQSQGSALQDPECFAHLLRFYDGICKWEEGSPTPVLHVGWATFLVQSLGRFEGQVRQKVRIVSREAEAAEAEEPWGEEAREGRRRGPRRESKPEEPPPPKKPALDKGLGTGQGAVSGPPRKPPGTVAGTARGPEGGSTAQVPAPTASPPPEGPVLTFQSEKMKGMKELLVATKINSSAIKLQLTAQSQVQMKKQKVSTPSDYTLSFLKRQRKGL

HOXA9 [8] = assay: qRT-PCR of HOXA9 in THP-1 cells; type: cell-based, human; conditions: THP-1, 6 days
How it was run: as §4

MLL-AF9 transformed BMC [9] = assay: Differentiation by morphology; type: cell-based, mouse; conditions: 7 to 10 days, 25 μM
MV4;11 = assay: Annexin V/PI apoptosis assay, MV4; type: cell-based, human; conditions: MV4;11, 48h
How it was run: (§5)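 Cells were seeded at 5×10⁵ cells/ml and exposed to the test compound or vehicle (0.25% DMSO final) for 48h at 37 °C in 5% CO₂. 1.5×10⁵ cells were then stained with Annexin V-FITC and propidium iodide in Annexin V binding buffer for 10 min at room temperature in the dark, and analysed by flow cytometry. Three experiments in triplicate; mean and SD.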

MLL-ENL transduced BMC = assay: MTT cell viability assay, MLL-ENL transduced BMC; type: cell-based, mouse
How it was run: as §1

[10] = system: CD11b expression in MLL-AF9 transformed BMC; assay: CD11b expression by flow cytometry, MLL-AF9 transformed BMC; type: cell-based, mouse; conditions: 7 days of treatment
How it was run: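 BMC were cultured in IMDM with 15% FBS, penicillin/streptomycin and IL-3, and plated at 5×10⁵ cells/ml with the test compound or 0.25% DMSO. Every 48h the medium was changed, viable density restored and compound resupplied. 1.5×10⁵ cells were washed in PBS/1% FBS/0.1% NaN₃, stained with Pacific Blue anti-mouse CD11b (4 °C, 30 min), then Annexin V-FITC/PI, and run on flow cytometry. Triplicates, mean ± s.d.; one-way ANOVA against DMSO; three experiments.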

[11] = system: CD11b expression in THP-1 cells; assay: CD11b expression by flow cytometry, THP-1; type: cell-based, human; conditions: THP-1, 6 days of treatment
[12] = system: MV4;11 (harboring MLL-AF4); assay: MTT cell viability assay, MV4; type: cell-based, human; conditions: MV4;11, MTT, 72h
How it was run: as §3

menin-MLL-AF9 complex = menin-MLL-AF9 complex (Homo sapiens, UniProt O00255); assay: Co-immunoprecipitation in HEK293 cells transfected with Flag-MLL-AF9; type: cell-based
menin-MLL-AF9 complex, sequence (O00255 whole entry, one chain of several): as the sequence (O00255 whole entry M278K) above, with K278M counted along it
How it was run: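 Menin co-precipitating with Flag-MLL-AF9 was detected by Western blot. Untransfected cells controlled for endogenous menin and for absence of MLL-AF9. Menin and MLL-AF9 expression levels were also checked by Western blot.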

Y323K menin mutant = Y323K menin mutant (Homo sapiens, UniProt O00255, Y323K); assay: Thermal shift assay, Y323K menin mutant; type: binding
Y323K menin mutant, sequence (O00255 whole entry Y323K): as the sequence (O00255 whole entry M278K) above, with K278M, Y323K counted along it

KOPN-8 (MLL-ENL) = assay: MTT cell viability assay, KOPN-8; type: cell-based, human; conditions: KOPN-8, MTT, 72h
How it was run: as §3

wild-type menin = wild-type menin (Homo sapiens, UniProt O00255); assay: Thermal shift assay, wild-type menin; type: binding
wild-type menin, sequence (O00255 whole entry): as the sequence (O00255 whole entry M278K) above, with K278M counted along it

MV4;11 leukemia cells = assay: Cell cycle analysis by FACS after PI staining, MV4; type: cell-based, human; conditions: MV4;11, PI staining
MLL-AF9 transformed BMC [13] = assay: Methylcellulose colony formation assay, MLL-AF9 transformed BMC; type: cell-based, mouse; conditions: 7 days
How it was run: as §2

MonoMac6 = assay: Annexin V/PI apoptosis assay, MonoMac6; type: cell-based, human; conditions: MonoMac6, 48h
How it was run: as §5

binding of menin and MLL-AF9 to the Hoxa9 locus (ChIP) [2]: decreased binding of menin and MLL-AF9 | binding to M278K menin mutant (M278K menin mutant): no binding | GI50 [12]: 9.5 µM | disruption of the menin-MLL-AF9 complex (co-IP) (menin-MLL-AF9 complex): very efficiently disrupted | binding to Y323K menin mutant (Y323K menin mutant): no binding | binding to wild-type menin (wild-type menin): clearly observed binding
Compound: CCCc1cc2c(N3CCN(C4=NCC(C)(C)S4)CC3)ncnc2s1 [MI-2]
differentiation (cell morphology) (E2A-HLF transformed BMC [1]): did not differentiate | GI50 (MLL-AF9 transduced BMC): ~5 µM | GI50 (E2A-HLF transduced BMC): > 50 µM | effect on the number, size and morphology of colonies (E2A-HLF transformed BMC [3]): only a limited effect | differentiation (cell morphology) (MLL-ENL transformed BMC): observed differentiation | GI50 (MonoMac6 (MLL-AF9)): 18 µM | GI50 (ML-2 (MLL-AF6)): 8.7 µM | expression of MEIS1 (MEIS1 [4]): substantially reduced expression | effect on proliferation [5]: very limited effect | decrease of Hoxa9 expression level (Hoxa9 [6]; 12.5 μM): > 80% | decrease of Hoxa9 expression level (Hoxa9 [6]; 25 μM): > 80% | decrease of Meis1 expression level (Meis1 [7]; 12.5 μM): > 80% | decrease of Meis1 expression level (Meis1 [7]; 25 μM): > 80% | expression of HOXA9 (HOXA9 [8]): substantially reduced expression | differentiation (cell morphology) (MLL-AF9 transformed BMC [9]): substantial changes in morphology, indicative of monocytic differentiation | Annexin V (+) and Annexin V/PI (+)/(+) cells (apoptosis) (MV4;11): substantial, and dose-dependent increase | GI50 (MLL-ENL transduced BMC): ~5 µM | expression of CD11b [10]: substantially increased | CD11b positive cells [11]: substantial increase in CD11b positive cells | GI50 (KOPN-8 (MLL-ENL)): 7.2 µM | effect on cell cycle progression (MV4;11 leukemia cells): consistent increase in the number of cells in G0/G1 phase | effect on colony formation (MLL-AF9 transformed BMC [13]): substantially reduced colony formation | Annexin V (+) and Annexin V/PI (+)/(+) cells (apoptosis) (MonoMac6): substantial, and dose-dependent increase
